CendR NRP1 mod: alters CendR peptide binding to human NRP-1; O14786; FAM-RPARPAR peptide binding to NRP-1, fluorescence polarization; inhibition, % at 25 µM; 360,000 compounds, 0.85% hits; AID 602438;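 active = inhibition or corrected inhibition above about 18%, plus a signal ratio from 0.5 to 1.5, limit read from the data, passing the limit was not always enough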
Target sequence (O14786 whole entry, looked up): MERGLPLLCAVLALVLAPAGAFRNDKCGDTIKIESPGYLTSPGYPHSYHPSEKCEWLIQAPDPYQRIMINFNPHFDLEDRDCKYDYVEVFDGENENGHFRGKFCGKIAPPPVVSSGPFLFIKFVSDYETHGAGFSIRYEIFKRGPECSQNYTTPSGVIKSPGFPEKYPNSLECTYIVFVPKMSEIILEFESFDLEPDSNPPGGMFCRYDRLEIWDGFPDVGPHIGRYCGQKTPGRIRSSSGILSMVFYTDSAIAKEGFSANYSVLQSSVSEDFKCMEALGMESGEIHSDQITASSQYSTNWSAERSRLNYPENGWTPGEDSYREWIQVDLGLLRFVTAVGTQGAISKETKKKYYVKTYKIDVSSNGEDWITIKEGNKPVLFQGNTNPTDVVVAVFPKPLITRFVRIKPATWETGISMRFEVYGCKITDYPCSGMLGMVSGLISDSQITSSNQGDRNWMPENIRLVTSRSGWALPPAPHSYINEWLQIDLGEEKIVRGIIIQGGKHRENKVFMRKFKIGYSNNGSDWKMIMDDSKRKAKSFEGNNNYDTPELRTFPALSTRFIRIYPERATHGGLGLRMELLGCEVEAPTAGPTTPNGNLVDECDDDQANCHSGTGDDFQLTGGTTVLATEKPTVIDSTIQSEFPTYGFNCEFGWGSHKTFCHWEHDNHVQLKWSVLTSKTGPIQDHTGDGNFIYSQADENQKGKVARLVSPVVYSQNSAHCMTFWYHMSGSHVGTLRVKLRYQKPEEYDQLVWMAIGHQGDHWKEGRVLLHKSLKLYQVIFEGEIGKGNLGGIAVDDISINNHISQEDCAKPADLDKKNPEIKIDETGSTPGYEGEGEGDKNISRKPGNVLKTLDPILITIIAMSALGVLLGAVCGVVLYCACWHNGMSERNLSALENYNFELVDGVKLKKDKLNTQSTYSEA
MT1-MMP act inh: inhibitors of human MT1-MMP activation. P50281. HT1080 RFP-PRO-GFP cells, GFP/RFP ratio fluorescence, overnight; percent of plate control window, DMSO zero. GFP/RFP ratio change, % at 20 µM. 360,000 compounds, 0.061% hits. AID 651647;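 active = GFP/RFP ratio change of at least 30% with cell ATP level not reduced by more than half and red fluorescence within 50% of control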
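Assay system: HT1080 RFP-PRO-GFP cells | Dosing: 20 µM single dose, 1% DMSO | Incubation: Cells overnight before dosing, compound overnight, 37 °C, 5% CO2 | Evaluation: GFP/RFP fluorescence ratio | Control set: DMSO-only wells and HT1080 RFP-L50D-GFP cell wells as references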
hiPSC survival: hiPSC single-cell survival enhancement; ATPlite luminescence; 100% = ROCK inhibitor wells, 0% = DMSO; 360,000 compounds, 0.044% hits; AID 602274; survival enhancement, % at 20 µM; in the data active = survival enhancement above about 18%;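 also: cells exposed to compounds for 16 hours before the ATP read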
SKN-1 inh: C. elegans SKN-1 inhibition; C. elegans VP596 Pgst-4::GFP/RFP ratio, acrylamide-induced, 24 h; inhibition, % at 21.8 µM; 360,000 compounds, 0.49% hits; AID 624304;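 active = interference check ratio from 0.5 to 1.5 plus GFP to RFP signal ratio inhibition reaching or exceeding a fixed threshold, cut at about 30% in these data, passing the limit was not always enough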
Of the large screens only hits and unclear results are named; the others gave an inactive call; ! = not confirmed by another sample. This is a sample that favours compounds with a hit; in the whole collection about 1.4% have one here.

COc1ccc(C(=O)c2oc3ccc(OC)cc3c2N)cc1	SKN-1 inh 43.8
COC(=O)C(CSCc1ccccc1)NC(=O)CCNC(=O)OCc1ccccc1 (stereo not drawn)	none
Cc1nc2ccc(NC(=O)NCc3ccco3)cc2s1	none
O=C(NCc1ccc(F)cc1)C(=O)NCC1OCCN1S(=O)(=O)c1ccc2c(c1)OCCO2 (stereo not drawn)	none
CN(CC(=O)Nc1ccc(Cl)cc1)C1=NS(=O)(=O)c2ccccc21	none
CCOC(=O)c1[nH]c2ccc(OC)cc2c1NC(=O)CCN1CCCC(C)C1 (stereo not drawn)	none
CCN(CC)c1ccc(/C=C2\C(=O)c3ccc(C(=O)O)cc3C2=O)cc1	SKN-1 inh 36.3
CN(C)c1ccc(C(=O)OCc2cc(=O)n3ccsc3n2)cc1	CendR NRP1 mod 23.2
COc1nnc(-c2ccc(C(=O)N3C[C@@H]4C[C@H](C3)c3cccc(=O)n3C4)cc2)c2ccccc12	CendR NRP1 mod 19
CC(=O)C(C(c1ccccc1)N1CCCc2ccccc21)N1CCOCC1 (stereo not drawn)	CendR NRP1 mod 24.3
CCOc1ccc(Cl)cc1S(=O)(=O)NC1CCCC1	none
C/C(=N\NC(=O)c1cc(-c2cccs2)nc2ccccc12)c1ccccn1	CendR NRP1 mod 30.2
O=C(COc1ccc(-c2ccccc2)cc1)N1CCN(C(=O)c2cccs2)CC1	none
O=S1(=O)CCOC[C@H](Cc2ccccc2)N1Cc1ccccc1F	CendR NRP1 mod 28
CCCn1nnc(NC(=O)c2ccc([N+](=O)[O-])cc2Cl)n1	none
CCC1=C(OC(=O)N(CC)CC)N2C(=O)OC(=NCC3CC3)[C@]2(Cc2ccccc2)[C@H]2C1=CC[C@H]1C(=O)N(C)C(=O)[C@H]12	CendR NRP1 mod 25.5
CCN1C(=O)[C@H]2[C@@H](c3ccc(C)cc3)N3C(=O)N(c4ccc(OC)cc4)C(=O)[C@@]3(Cc3ccccc3)[C@H]2C1=O	none
COc1ccc(Oc2nc3c(c(=O)n(C)c(=O)n3C)n2Cc2ccccc2)cc1	none
CCOC(=O)SC1=N/C(=C\c2ccc(N(C)C)cc2)C(=O)S1	SKN-1 inh 41.2
CCN1C(=O)/C(=C2/C=Cc3ccccc3N2CC)SC1=S	none
CCOC(=O)C1=C(COC(=O)CNS(=O)(=O)c2ccc(NC(C)=O)cc2)NC(=O)NC1C (stereo not drawn)	none
Cc1c(N=C/C=C2/N(C)c3ccccc3C2(C)C)c(=O)n(-c2ccccc2)n1C	SKN-1 inh 39!
CCN1C(=NCCc2ccccn2)N[C@@H](c2cccc(F)c2)C(C(=O)OC)=C1C	none
Cc1ccc(NC(=O)CSCc2cc(=O)n3ccsc3n2)cc1	SKN-1 inh 33.8
COc1cc2sc3ccc(C#Cc4ccc(N)cc4)cc3c(=O)c2cc1OC	SKN-1 inh 39.7
O=C(c1ccc2c3c(cccc13)CC2)C1CCCN(Cc2cccnc2)C1 (stereo not drawn)	none
CCSC1=N/C(=C\c2ccc(C(=O)O)cc2)C(=O)S1	none
Cc1ccnc2nc(C(=O)Nc3ccc(N4CCOCC4)cc3)nn12	none
COc1cc(OC)cc(C(=O)NCc2ccc3c(c2)cc(C)n3C)c1	none
CCn1c2ccccc2c2cc(NC(=O)CSc3nnc(-c4ccc(OC)c(OC)c4)n3N)ccc21	SKN-1 inh 36
CCc1ccc(C(C)NC(=O)C2(C)CC2(Br)Br)cc1 (stereo not drawn)	none
Cc1ccc(NC(=O)CSc2nnc(-c3ccc(S(=O)(=O)N4CCCC4)cc3)o2)cc1C	CendR NRP1 mod 26.0
COc1cc(-c2nnc(COC(=O)CSCC(=O)Nc3cc(C)on3)o2)cc(OC)c1OC	none
CSc1nc(=S)n(Cc2ccccc2)c(C)c1C(C)=O	none
CN1/C(=C\C=N\NC(=O)c2cccnc2)C(C)(C)c2ccccc21	none
CCOC(=O)CN1C(=O)N[C@@H](c2cccs2)C(C(C)=O)=C1C	none
CC(=O)N1N=C2/C(=C/c3ccccc3)CCCC2C1c1ccccc1 (stereo not drawn)	none
COc1ccc(CNC(C)C(=O)Nc2ccc3ccccc3c2)cc1OC (stereo not drawn)	SKN-1 inh 50.8
O=C(O)c1ccccc1-c1ccccc1C(=O)NNc1ccccc1	none
Cc1cccc(-n2ncc3c2CCCC3NC(=O)CCN2CCCCO2)c1C (stereo not drawn)	CendR NRP1 mod 23
CC1(C(=O)NCCN2CCOCC2)C=CC2(CCCCC2)N1C(=O)c1ccccc1 (stereo not drawn)	CendR NRP1 mod 19.7
Cc1cccc(C)c1OCCN1CCCC1	CendR NRP1 mod 28
CCOC(=O)c1c(C)cc(C)n2c1nc1ccccc12	SKN-1 inh 40
CCC(OC(=O)C1=Cc2ccccc2OC1)C(=O)NC1CCCC1 (stereo not drawn)	none
Cc1ccc(S(=O)(=O)N(C)c2ccc(OCC(=O)N3CCCC(C(F)(F)F)C3)cc2)cc1 (stereo not drawn)	none
COc1ccccc1OCC(=O)Sc1ccc(C)cc1	none
COc1ccc(S(=O)(=O)NC2CC2)cc1Br	CendR NRP1 mod 27
CN1CCCCCC1=Nc1ccc([N+](=O)[O-])cc1	none
C[C@H](CO)N1C[C@H](C)[C@@H](CN(C)S(=O)(=O)c2ccccc2)Oc2c(NC(=O)Cc3ccccc3)cccc2C1=O	none
Cc1nn(-c2ccccc2)c2sc(C(=O)n3cccn3)cc12	none
C=C1CCN([C@@H](CC(C)C)C(=O)NCCCc2ccccc2)S(=O)(=O)c2ccccc21	CendR NRP1 mod 30.2
O=C1C=C(NCc2ccco2)C2(CCCCC2)O1	CendR NRP1 mod 23
CC(Sc1nc(NCc2ccccc2)nc(N2CCOCC2)n1)C(=O)Nc1ccccc1 (stereo not drawn)	none
Clc1ccc(N2CCN(/N=C/c3ccncc3)CC2)cc1	SKN-1 inh 62
CN1C(=O)C(N=Nc2ccc([N+](=O)[O-])cc2)SC1=S (stereo not drawn)	SKN-1 inh 95.6
Cn1c(=O)c2c(ncn2CC(COCc2ccccc2)OCc2ccccc2)n(C)c1=O (stereo not drawn)	CendR NRP1 mod 29.6
COC(=O)c1c(C(=O)OC)c(-c2ccc(Cl)c(Cl)c2)n2c1CCC2	CendR NRP1 mod 23
CNC(=S)NNC(=O)c1sc2cc(C(F)(F)F)cnc2c1-c1ccccn1	CendR NRP1 mod 23.1
COc1ccc(C(=O)/C=C/c2ccc(OC)c(CN3CCOCC3)c2)cc1	SKN-1 inh 61.1
O=C1C(C2=C(O)c3ccccc3C2=O)=Nc2ccccc21	CendR NRP1 mod 38.8
O=C(c1cnn2c(C(F)(F)F)cc(-c3ccco3)nc12)N1CCCc2ccccc21	SKN-1 inh 37.0
CN(C)S(=O)(=O)c1ccc(N2CCCC2)c(C(=O)NCc2cccc(C(F)(F)F)c2)c1	SKN-1 inh 47.1
O=C(Nc1ccc2c(c1)OCO2)c1cnn2c(C(F)(F)F)cc(-c3ccco3)nc12	none
Cc1nnc(NC(=O)c2cc(S(=O)(=O)N(C)C)ccc2N2CCCC2)s1	CendR NRP1 mod 22.8
CCc1cc(C(=O)NC(C)C2CCCO2)cs1 (stereo not drawn)	none
Cn1c(=O)c2cc(S(=O)(=O)N3CCC(c4ccccc4)CC3)ccc2n(C)c1=O	none
Cc1cc(C(F)(F)F)n2ncc(-c3ccc(F)cc3)c2n1	SKN-1 inh 40
CC(Nc1ccc(Br)cc1)C(=O)N/N=C/c1ccccc1OCc1ccccc1 (stereo not drawn)	none (no result: MT1-MMP act inh)
COc1ccc(CC(=O)Nc2ccc3c(c2)OCO3)cc1S(=O)(=O)N1CCOCC1	CendR NRP1 mod 22
Cc1cccc(C)c1NC(=O)CSc1nnc(-c2ccoc2C)n1CCc1ccccc1	CendR NRP1 mod 21
C=C1CCN(C(C(=O)OC)C(C)C)S(=O)(=O)c2ccc(F)cc21 (stereo not drawn)	CendR NRP1 mod 27.7
Fc1ccc(-c2nnc(Cc3ccc(Cl)cc3)o2)cc1	SKN-1 inh 44

Source: PubChem (Sanford-Burnham Center for Chemical Genomics)
